Experimental data taken from article PMC7119000 (Phytomedicine, 2013).
Like-named read-outs stand apart in the source and are kept apart here.

Tests used:
[1] = In vitro Caco-2 cell monolayer transport, apical-to-basolateral; format: in vitro ADME, human; settings: human, Caco-2
Procedure, shortened: (§1)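 Caco-2 cells grown in high-glucose DMEM with 10% FBS and 1% nonessential amino acids at 37 °C, 5% CO2. Seeded at 1.0 × 10^5 cells/cm2 on 4.2 cm2 inserts. Monolayers with TEER >250 Ω cm2 were HBSS-washed and preincubated 1 h at 37 °C. Compound was loaded apically, with samples taken at 0–4 h. Analysed by UPLC–MS/MS; Papp = (dQ/dt)/(A × C0).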

[2] = system: Caco-2 cell monolayers; test: as above; format: in vitro ADME, human; settings: for Apically loaded amount retained on the apical side: Caco-2 cell transport, authors' unpublished data
Procedure, shortened: as §1

[3] = format: in vivo, rat; settings: for AUC(0-t) / Cmax / Tmax: male, SD, rat, plasma, po
[4] = system: Caco-2 cell monolayers; settings: flavonoids glucosides; ref the previous report; cited from earlier work

SMILES: O=C(/C=C/c1ccc(O)c(O)c1)O[C@@H]1C[C@](O)(C(=O)O)C[C@@H](O)[C@H]1O [Chlorogenic acid]
- Papp A→B at 4 h [1]: 19 ± 3.35 ×10⁻⁶ cm/s
- Papp-value increased to, compared to control ([2]; with addition of 0.1% (w/v) of COS): 9800%
- AUC(0-t) ([3]; 25 mg/kg): 658 ng·h/mL
- Cmax ([3]; 25 mg/kg): 284 ± 76.8 ng/mL
- Tmax ([3]; 25 mg/kg): 13.8 min
- AUC(0-t) ([3]; 10 ml/kg): 541 ng·h/mL
- Cmax ([3]; 10 ml/kg): 236 ± 61.2 ng/mL
- Tmax ([3]; 10 ml/kg): 30 min
- AUC increased to, compared to control ([3]; with COS 25 mg/kg, rats, oral): 122%

SMILES: O=c1cc(-c2ccc(O)c(O)c2)oc2cc(O[C@@H]3O[C@H](CO)[C@@H](O)[C@H](O)[C@H]3O)cc(O)c12 [Galuteolin]
- Apically loaded amount retained on the apical side [2]: about 100%
- Absorption into Caco-2 cell [4]: cannot be well absorbed

SMILES: O=c1c(O[C@@H]2O[C@H](CO)[C@H](O)[C@H](O)[C@H]2O)c(-c2ccc(O)c(O)c2)oc2cc(O)cc(O)c12 [Hyperoside]
- Absorption into Caco-2 cell [4]: cannot be well absorbed

SMILES: O=c1cc(-c2ccc(O)c(O)c2)oc2cc(O[C@@H]3O[C@H](CO)[C@H](O)[C@H](O)[C@H]3O)cc(O)c12 [Luteolin-7-o--β-D-galactoside]
- Absorption into Caco-2 cell [4]: cannot be well absorbed

SMILES: C[C@@H]1O[C@@H](OC[C@H]2O[C@@H](Oc3c(-c4ccc(O)c(O)c4)oc4cc(O)cc(O)c4c3=O)[C@H](O)[C@@H](O)[C@@H]2O)[C@H](O)[C@H](O)[C@H]1O [Rutin]
- Apically loaded amount retained on the apical side [2]: about 100%
- Absorption into Caco-2 cell [4]: cannot be well absorbed

SMILES: O=c1c(O[C@@H]2O[C@H](CO)[C@H](O)[C@H](O)[C@H]2O)c(-c2ccc(O)c(O)c2)oc2cc(O)cc(O)c12 [hyperin]
- Apically loaded amount retained on the apical side [2]: about 100%
